Measurements reported in ChEMBL document CHEMBL1143610, “Applying linear interaction energy method for rational design of noncompetitive allosteric inhibitors of the sarco- and endoplasmic reticulum calcium-ATPase” (J Med Chem, 2005).

molecular target: T1, Sarcoplasmic/endoplasmic reticulum calcium ATPase 1 (Homo sapiens, UniProt O14983); assay: Inhibitory potency against sarco- endoplasmic reticulum calcium-ATPase in relative to thapsigargin
Target sequence in this assay (O14983 whole entry, looked up): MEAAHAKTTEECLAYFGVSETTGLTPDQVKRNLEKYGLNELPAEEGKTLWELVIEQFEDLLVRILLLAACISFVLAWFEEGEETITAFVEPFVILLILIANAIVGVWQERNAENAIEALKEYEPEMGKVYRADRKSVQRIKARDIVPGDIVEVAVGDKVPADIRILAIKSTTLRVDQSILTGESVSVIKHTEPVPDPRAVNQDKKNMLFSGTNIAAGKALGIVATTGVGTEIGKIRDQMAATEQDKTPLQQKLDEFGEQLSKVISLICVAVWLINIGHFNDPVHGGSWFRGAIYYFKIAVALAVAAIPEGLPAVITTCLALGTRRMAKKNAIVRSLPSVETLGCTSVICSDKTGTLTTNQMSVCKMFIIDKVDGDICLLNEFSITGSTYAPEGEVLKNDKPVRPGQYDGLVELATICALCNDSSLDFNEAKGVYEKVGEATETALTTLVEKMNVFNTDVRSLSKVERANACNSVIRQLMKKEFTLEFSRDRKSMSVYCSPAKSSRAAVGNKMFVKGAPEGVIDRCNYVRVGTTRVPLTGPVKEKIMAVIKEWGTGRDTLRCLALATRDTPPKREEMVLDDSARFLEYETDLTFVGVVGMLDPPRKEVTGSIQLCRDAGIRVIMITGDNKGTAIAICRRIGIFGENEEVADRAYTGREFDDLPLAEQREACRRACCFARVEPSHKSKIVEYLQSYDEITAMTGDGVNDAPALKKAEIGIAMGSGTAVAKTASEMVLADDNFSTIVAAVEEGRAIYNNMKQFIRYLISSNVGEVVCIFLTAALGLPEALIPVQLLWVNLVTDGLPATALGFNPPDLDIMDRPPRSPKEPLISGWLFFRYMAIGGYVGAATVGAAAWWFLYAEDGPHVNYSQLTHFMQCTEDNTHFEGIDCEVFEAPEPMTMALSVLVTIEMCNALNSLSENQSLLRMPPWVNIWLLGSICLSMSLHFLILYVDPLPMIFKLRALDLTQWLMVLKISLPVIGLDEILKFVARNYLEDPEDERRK

| SMILES | RIC50 |
| --- | --- |
| C/C=C(/C)C(=O)O[C@H]1C(C)=C2[C@H]([C@@H]1OC(=O)CCCCCCC)[C@@](C)(OC(C)=O)C[C@H](OC(=O)CCc1ccc(NC(=O)OC(C)(C)C)cc1)[C@@]1(O)[C@H]2O[C@H](O)[C@@]1(C)O | 0.52 |
| C/C=C(/C)C(=O)O[C@H]1C(C)=C2[C@H]([C@@H]1OC(=O)CCCCCCC)[C@@](C)(OC(C)=O)C[C@H](OC(=O)CCCc1ccc(N)cc1)[C@@]1(O)[C@H]2O[C@H](O)[C@@]1(C)O | 0.6 |
| C/C=C(/C)C(=O)O[C@H]1C(C)=C2[C@H]([C@@H]1OC(=O)CCCCCCC)[C@@](C)(OC(C)=O)C[C@H](OC(=O)/C=C/c1ccc(N)cc1)[C@@]1(O)[C@H]2O[C@H](O)[C@@]1(C)O | 0.59 |
| C/C=C(\C)C(=O)O[C@H]1C(C)=C2[C@H]([C@@H]1OC(=O)CCCCCCC)[C@@](C)(O)C[C@H](OC(=O)CCC)[C@@]1(O)[C@H]2OC(=O)[C@@]1(C)O | 0.02 |
| C/C=C(/C)C(=O)O[C@H]1C(C)=C2[C@H]([C@@H]1OC(=O)CCCCCCC)[C@@](C)(OC(C)=O)C[C@@H](OC(=O)CCC)[C@@]1(O)[C@H]2OC(=O)[C@@]1(C)O | 0.0003 |
| C/C=C(/C)C(=O)O[C@H]1C(C)=C2[C@H]([C@@H]1OC(=O)CCCCCCC)[C@@](C)(OC(C)=O)C[C@H](OC(=O)CCCCCCCCCCCNC(=O)[C@H](C)N)[C@@]1(O)[C@H]2O[C@H](O)[C@@]1(C)O | 0.833 |
| C/C=C(/C)C(=O)O[C@H]1C(C)=C2[C@H]([C@@H]1OC(=O)CCCCCCC)[C@@](C)(OC(C)=O)C[C@H](OC(=O)CCCCCCN)[C@@]1(O)[C@H]2O[C@H](O)[C@@]1(C)O | 0.011 |
| C/C=C(/C)C(=O)O[C@H]1C(C)=C2[C@H]([C@@H]1OC(=O)CCCCCCC)[C@@](C)(OC(C)=O)C[C@H](OC(=O)CCC)[C@@]1(O)[C@H]2OC(=O)[C@@]1(C)O (stereo in doubt; form 2) | 0.67 |
| C/C=C(/C)C(=O)O[C@H]1C(C)=C2[C@H]([C@@H]1OC(=O)CCCCCCC)[C@@](C)(OC(C)=O)C[C@H](OC(=O)CCC)[C@@]1(O)[C@H]2OC(=O)[C@@]1(C)O (stereo in doubt; form 1) | 1 |
| CCCCCCCCO[C@@H]1C(C)=C2[C@H]([C@@H]1OC(=O)CCCCCCC)[C@@](C)(OC(C)=O)C[C@H](OC(=O)CCC)[C@@]1(O)[C@H]2OC(=O)[C@@]1(C)O | 0.002 |
| C/C=C(/C)C(=O)O[C@H]1C(C)=C2[C@H]([C@@H]1OC(=O)CCCCCCC)[C@@](C)(OC(C)=O)C[C@H](OC(=O)CCCCCCCN)[C@@]1(O)[C@H]2O[C@H](O)[C@@]1(C)O | 0.059 |
| C/C=C(/C)C(=O)O[C@H]1C(C)=C2[C@H]([C@@H]1OC(=O)CCCCCCC)[C@@](C)(OC(C)=O)C[C@H](OC(=O)CCCCCCCCCCCNC(=O)[C@@H](N)CC(C)C)[C@@]1(O)[C@H]2O[C@H](O)[C@@]1(C)O | 0.294 |
| C/C=C(/C)C(=O)O[C@H]1C(C)=C2[C@H]([C@@H]1OC(=O)CCCCC)[C@@](C)(OC(C)=O)C[C@H](OC(=O)CCC)[C@@]1(O)[C@H]2O[C@@H](OCC)[C@@]1(C)O | 0.52 |
| C/C=C(/C)C(=O)O[C@H]1C(C)=C2[C@H]([C@@H]1OC(=O)CCCCCCC)[C@@](C)(OC(C)=O)C[C@H](OC(=O)CCCCCCCCCCCNC(=O)[C@@H](N)CO)[C@@]1(O)[C@H]2O[C@H](O)[C@@]1(C)O | 1.25 |
| C/C=C(/C)C(=O)O[C@H]1C(C)=C2[C@H]([C@@H]1OC(=O)CCCCCCC)[C@@](C)(OC(C)=O)C[C@H](OC(=O)CCCCCN)[C@@]1(O)[C@H]2O[C@H](O)[C@@]1(C)O | 0.01 |
| C/C=C(/C)C(=O)O[C@H]1C(C)=C2[C@H]([C@@H]1O)[C@@](C)(O)C[C@H](OC(=O)CCC)[C@@]1(O)[C@H]2O[C@H]2OC(C)(C)O[C@]21C | 0.0002 |
| C/C=C(/C)C(=O)O[C@H]1C(C)=C2[C@H]([C@@H]1OC(=O)CCCCCCC)[C@@](C)(OC(C)=O)C[C@H](OC(=O)CCCCCCCCCCCN)[C@@]1(O)[C@H]2O[C@H](O)[C@@]1(C)O | 0.384 |

molecular target: T1, Sarcoplasmic/endoplasmic reticulum calcium ATPase 1; assay: Inhibitory potency against sarco- endoplasmic reticulum calcium-ATPase in relative to thapsigargin (Experimental)
Target sequence in this assay (O14983 whole entry, looked up): as above

| SMILES | RIC50 |
| --- | --- |
| CCCCCCCC(=O)O[C@@H]1C(=O)C(C)=C2[C@H]1[C@@](C)(OC(C)=O)C[C@H](OC(=O)CCC(=O)Nc1ccc(C)c(N)c1)[C@@]1(O)[C@H]2OC(=O)[C@@]1(C)O | 0.004 |
| CCCCCCCC(=O)O[C@@H]1C(=O)C(C)=C2[C@H]1[C@@](C)(OC(C)=O)C[C@H](OC(=O)CCCC(=O)O)[C@@]1(O)[C@H]2OC(=O)[C@@]1(C)O | 0.02 |
| CCCCCCCC(=O)O[C@@H]1C(=O)C(C)=C2[C@H]1[C@@](C)(OC(C)=O)C[C@H](OC(=O)CCCCCCCCCCCNC(=O)CCC(N)C(=O)O)[C@@]1(O)[C@H]2OC(=O)[C@@]1(C)O (some centres undefined) | 0.83 |
| CCCCCCCC(=O)O[C@@H]1C(=O)C(C)=C2[C@H]1[C@@](C)(OC(C)=O)C[C@H](OC(=O)CCCCCCCCCCC(=O)O)[C@@]1(O)[C@H]2OC(=O)[C@@]1(C)O | 0.25 |

molecular target: T1, Sarcoplasmic/endoplasmic reticulum calcium ATPase 1; assay: Inhibitory potency against sarco- endoplasmic reticulum calcium-ATPase in relative to thapsigargin by using SGB-LIE method
In short: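 SGB-LIE computation with a surface generalized Born continuum solvent. SERCA coordinates came from one TG-bound monomer of PDB 1IWO, truncated to the transmembrane domain, lumen and the near-membrane cytoplasmic part. Histidine protonation was set to favour H-bonds. Ligands were superimposed on bound TG, with O-8 side chains in the hydrophobic channel. Vacuum minimisation held protein atoms fixed except nonpolar H. LIE parameters were fitted to experimental data for 20 training analogues.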
Target sequence in this assay (O14983 whole entry, looked up): as above

| SMILES | RIC50 |
| --- | --- |
| CCCCCCCC(=O)O[C@@H]1C(=O)C(C)=C2[C@H]1[C@@](C)(OC(C)=O)C[C@H](OC(=O)CCC(=O)Nc1ccc(C)c(N)c1)[C@@]1(O)[C@H]2OC(=O)[C@@]1(C)O | 0.0006 |
| CCCCCCCC(=O)O[C@@H]1C(=O)C(C)=C2[C@H]1[C@@](C)(OC(C)=O)C[C@H](OC(=O)CCCC(=O)O)[C@@]1(O)[C@H]2OC(=O)[C@@]1(C)O | 0.31 |
| CCCCCCCC(=O)O[C@@H]1C(=O)C(C)=C2[C@H]1[C@@](C)(OC(C)=O)C[C@H](OC(=O)CCCCCCCCCCCNC(=O)CCC(N)C(=O)O)[C@@]1(O)[C@H]2OC(=O)[C@@]1(C)O (some centres undefined) | 5 |
| CCCCCCCC(=O)O[C@@H]1C(=O)C(C)=C2[C@H]1[C@@](C)(OC(C)=O)C[C@H](OC(=O)CCCCCCCCCCC(=O)O)[C@@]1(O)[C@H]2OC(=O)[C@@]1(C)O | 2.08 |

molecular target: T1, Sarcoplasmic/endoplasmic reticulum calcium ATPase 1; assay: Inhibitory activity against sarco- endoplasmic reticulum calcium-ATPase
Target sequence in this assay (O14983 whole entry): as the sequence (O14983 whole entry, looked up) above

| SMILES | IC50 [nM] |
| --- | --- |
| CCCCCCCC(=O)O[C@@H]1C(=O)C(C)=C2[C@H]1[C@@](C)(OC(C)=O)C[C@H](OC(=O)CCC(=O)Nc1ccc(C)c(N)c1)[C@@]1(O)[C@H]2OC(=O)[C@@]1(C)O | 9040 |
| CCCCCCCC(=O)O[C@@H]1C(=O)C(C)=C2[C@H]1[C@@](C)(OC(C)=O)C[C@H](OC(=O)CCCC(=O)O)[C@@]1(O)[C@H]2OC(=O)[C@@]1(C)O | 19.8 |
| CCCCCCCC(=O)O[C@@H]1C(=O)C(C)=C2[C@H]1[C@@](C)(OC(C)=O)C[C@H](OC(=O)CCCCCCCCCCCNC(=O)CCC(N)C(=O)O)[C@@]1(O)[C@H]2OC(=O)[C@@]1(C)O (some centres undefined) | 1.2 |
| CCCCCCCC(=O)O[C@@H]1C(=O)C(C)=C2[C@H]1[C@@](C)(OC(C)=O)C[C@H](OC(=O)CCCCCCCCCCC(=O)O)[C@@]1(O)[C@H]2OC(=O)[C@@]1(C)O | 2.08 |
